Measured values as given in ChEMBL document CHEMBL1817606, “3-benzhydryl-4-piperidones as novel neurokinin-1 receptor antagonists and their efficient synthesis” (Bioorg Med Chem, 2011).
Active and inactive are the calls of the source. The calls are words filed in the database; no cut-off is given here.

How the values were obtained:
[1] = molecular target: T1, Substance-P receptor (Homo sapiens, UniProt P25103); test: Displacement of [125I]BH-SP from human tachykinin NK1 receptor expressed in IM9 cells at 10^-7 M after 30 mins by scintillation counting; assay type: cell-based; conditions: IM-9
[2] = molecular target: T1, Substance-P receptor; test: Displacement of [125I]BH-SP from human tachykinin NK1 receptor expressed in IM9 cells after 30 mins by scintillation counting; assay type: cell-based, IM-9
How it was run: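 Membranes from IM-9 cells grown 3 days, homogenized in 50 mM Tris-HCl pH 7.4 with NaCl, KCl, EDTA and protease inhibitors, spun at 40,000g for 20 min, then resuspended in a Tris buffer with 0.02% BSA and 3 mM MnCl2. Nonspecific binding was defined with 2 × 10^-6 M SP. Bound ligand was collected on GF/C filters, washed three times and counted.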

[3] = system: Cavia porcellus; test: Inhibition of capsaicin-induced plasma extravasation in trachea of po dosed guinea pig; assay type: functional, organism-based
[4] = system: Cavia porcellus; test: Inhibition of capsaicin-induced plasma extravasation in trachea of iv dosed guinea pig; assay type: functional, organism-based

T1 sequence (P25103 whole entry): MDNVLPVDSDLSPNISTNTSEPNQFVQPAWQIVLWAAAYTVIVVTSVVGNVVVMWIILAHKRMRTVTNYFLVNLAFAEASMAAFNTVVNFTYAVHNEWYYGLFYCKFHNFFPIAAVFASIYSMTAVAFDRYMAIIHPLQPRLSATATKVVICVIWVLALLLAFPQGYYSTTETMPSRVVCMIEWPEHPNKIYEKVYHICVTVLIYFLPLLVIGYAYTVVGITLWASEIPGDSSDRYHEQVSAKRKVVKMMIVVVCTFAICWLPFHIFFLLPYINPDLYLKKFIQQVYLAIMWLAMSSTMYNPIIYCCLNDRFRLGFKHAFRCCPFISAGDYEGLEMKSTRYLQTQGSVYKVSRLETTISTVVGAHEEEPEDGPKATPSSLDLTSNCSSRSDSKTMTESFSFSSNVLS

Compound | IC50 [2] | other results
O=C1CCN(Cc2ccccc2)CC1=C(c1ccccc1)c1ccccc1 | – | inhibition [1]: -2%
O=C1CCN(Cc2ccccc2)CC1C(c1ccccc1)c1ccccc1 (racemic) | 97 nM | inhibition [1]: 81.7%
O=C1CCN(Cc2ccccc2)CC1C(c1ccc(F)cc1)c1ccc(F)cc1 (racemic) | 97 nM | inhibition [1]: 81.7%
O=C1CCN(Cc2ccccc2)CC1C(c1ccc(Cl)cc1)c1ccc(Cl)cc1 (racemic) | 97 nM | inhibition [1]: 81.7%
O=C1CCN(Cc2ccccc2O)CC1C(c1ccc(F)cc1)c1ccc(F)cc1 (racemic) | 280 nM | –
COc1ccccc1CN1CCC(=O)C(C(c2ccc(F)cc2)c2ccc(F)cc2)C1 (racemic) | 6.6 nM | –
COc1cccc(CN2CCC(=O)C(C(c3ccc(F)cc3)c3ccc(F)cc3)C2)c1 (racemic) | 31 nM | –
COc1ccc(CN2CCC(=O)C(C(c3ccc(F)cc3)c3ccc(F)cc3)C2)cc1 (racemic) | 77 nM | –
O=C1CCN(Cc2ccccc2C(F)(F)F)CC1C(c1ccc(F)cc1)c1ccc(F)cc1 (racemic) | 4.9 nM | –
O=C1CCN(Cc2cccc(C(F)(F)F)c2)CC1C(c1ccc(F)cc1)c1ccc(F)cc1 (racemic) | 270 nM | –
O=C1CCN(Cc2ccc(C(F)(F)F)cc2)CC1C(c1ccc(F)cc1)c1ccc(F)cc1 (racemic) | 220 nM | –
O=C1CCN(Cc2ccccc2F)CC1C(c1ccc(F)cc1)c1ccc(F)cc1 (racemic) | 46 nM | –
N#Cc1ccccc1CN1CCC(=O)C(C(c2ccc(F)cc2)c2ccc(F)cc2)C1 (racemic) | 6.1 nM | –
O=C1CCN(Cc2ccccc2[N+](=O)[O-])CC1C(c1ccc(F)cc1)c1ccc(F)cc1 (racemic) | 18 nM | –
O=C1CCN(Cc2ccccc2-c2ccccc2)CC1C(c1ccc(F)cc1)c1ccc(F)cc1 (racemic) | 14 nM | –
COc1cccc(CN2CCC(=O)C(C(c3ccc(F)cc3)c3ccc(F)cc3)C2)c1OC (racemic) | 55 nM | –
COc1ccc(CN2CCC(=O)C(C(c3ccc(F)cc3)c3ccc(F)cc3)C2)c(OC)c1 (racemic) | 9.5 nM | –
COc1ccc(OC)c(CN2CCC(=O)C(C(c3ccc(F)cc3)c3ccc(F)cc3)C2)c1 (racemic) | 3.1 nM | –
COc1cccc(OC)c1CN1CCC(=O)C(C(c2ccc(F)cc2)c2ccc(F)cc2)C1 (racemic) | 2.3 nM | –

Compound | IC50 [2] | other results
COc1ccc(F)cc1CN1CCC(=O)C(C(c2ccc(F)cc2)c2ccc(F)cc2)C1 (racemic) | 4 nM | –
COc1ccc(Br)cc1CN1CCC(=O)C(C(c2ccc(F)cc2)c2ccc(F)cc2)C1 (racemic) [listing 1 of 2 here] | 1.1 nM | –
COc1ccc(OC(F)(F)F)cc1CN1CCC(=O)C(C(c2ccc(F)cc2)c2ccc(F)cc2)C1 (racemic) | 0.81 nM | –
COc1ccc([N+](=O)[O-])cc1CN1CCC(=O)C(C(c2ccccc2)c2ccccc2)C1 (racemic) | 2.6 nM | –
COc1ccc(NC(C)=O)cc1CN1CCC(=O)C(C(c2ccccc2)c2ccccc2)C1 (racemic) | 15 nM | –
COc1ccc(N)cc1CN1CCC(=O)C(C(c2ccccc2)c2ccccc2)C1 (racemic) | 5.9 nM | –
COc1ccc(Br)cc1CN1CCC(=O)C(C(c2ccc(F)cc2)c2ccc(F)cc2)C1 (racemic) [listing 2 of 2 here] | – | inhibition [3]: inactive; inhibition [4]: inactive
COc1ccc(C(C)C)cc1CN1CCC(=O)C(C(c2ccccc2)c2ccccc2)C1 (racemic) | – | inhibition [3]: inactive; inhibition [4]: inactive
COc1ccc(NS(C)(=O)=O)cc1CN1CCC(=O)C(C(c2ccccc2)c2ccccc2)C1 (racemic) | – | inhibition [3]: inactive; inhibition [4]: inactive
COc1ccc(OC(F)(F)F)cc1CN1CCC(=O)C(C(c2ccccc2)c2ccccc2)C1 (racemic) | – | inhibition [3]: inactive; inhibition [4]: inactive
O=C1CCN(CCc2ccccc2)CC1C(c1ccccc1)c1ccccc1 (racemic) | – | inhibition [1]: 54.3%
O=C1CCN(Cc2cc(C(F)(F)F)cc(C(F)(F)F)c2)CC1C(c1ccc(F)cc1)c1ccc(F)cc1 (racemic) | – | inhibition [1]: 32.9%
O=C1CCN(Cc2ccccc2)CC1C1c2ccccc2C=Cc2ccccc21 (racemic) | – | inhibition [1]: 31.1%
O=C1CCN(Cc2ccccc2)CC1C1c2ccccc2Oc2ccccc21 (racemic) | – | inhibition [1]: 29.8%
O=C1CCNCC1C(c1ccccc1)c1ccccc1 (racemic) | – | inhibition [1]: 17.6%
O=C1CN(Cc2ccccc2)CC1C(c1ccccc1)c1ccccc1 (racemic) | – | inhibition [1]: -0.6%
O=C1CN(Cc2ccccc2)CCC1C(c1ccccc1)c1ccccc1 (racemic) | – | inhibition [1]: 9.7%
COc1ccc(Br)cc1CN1CCC(=O)C(C(c2ccc(F)cc2)c2ccc(F)cc2)C1 (single isomer, unassigned; (+)) | 1.5 nM | –
